≈ marks a conversion by molar mass, not a printed value.
Legend:
[1] = molecular target: T1, Tyrosine-protein kinase Mer (Homo sapiens, UniProt Q12866); experiment: Inhibition of Mer (unknown origin) by cell free assay
T1 sequence (Q12866 whole entry): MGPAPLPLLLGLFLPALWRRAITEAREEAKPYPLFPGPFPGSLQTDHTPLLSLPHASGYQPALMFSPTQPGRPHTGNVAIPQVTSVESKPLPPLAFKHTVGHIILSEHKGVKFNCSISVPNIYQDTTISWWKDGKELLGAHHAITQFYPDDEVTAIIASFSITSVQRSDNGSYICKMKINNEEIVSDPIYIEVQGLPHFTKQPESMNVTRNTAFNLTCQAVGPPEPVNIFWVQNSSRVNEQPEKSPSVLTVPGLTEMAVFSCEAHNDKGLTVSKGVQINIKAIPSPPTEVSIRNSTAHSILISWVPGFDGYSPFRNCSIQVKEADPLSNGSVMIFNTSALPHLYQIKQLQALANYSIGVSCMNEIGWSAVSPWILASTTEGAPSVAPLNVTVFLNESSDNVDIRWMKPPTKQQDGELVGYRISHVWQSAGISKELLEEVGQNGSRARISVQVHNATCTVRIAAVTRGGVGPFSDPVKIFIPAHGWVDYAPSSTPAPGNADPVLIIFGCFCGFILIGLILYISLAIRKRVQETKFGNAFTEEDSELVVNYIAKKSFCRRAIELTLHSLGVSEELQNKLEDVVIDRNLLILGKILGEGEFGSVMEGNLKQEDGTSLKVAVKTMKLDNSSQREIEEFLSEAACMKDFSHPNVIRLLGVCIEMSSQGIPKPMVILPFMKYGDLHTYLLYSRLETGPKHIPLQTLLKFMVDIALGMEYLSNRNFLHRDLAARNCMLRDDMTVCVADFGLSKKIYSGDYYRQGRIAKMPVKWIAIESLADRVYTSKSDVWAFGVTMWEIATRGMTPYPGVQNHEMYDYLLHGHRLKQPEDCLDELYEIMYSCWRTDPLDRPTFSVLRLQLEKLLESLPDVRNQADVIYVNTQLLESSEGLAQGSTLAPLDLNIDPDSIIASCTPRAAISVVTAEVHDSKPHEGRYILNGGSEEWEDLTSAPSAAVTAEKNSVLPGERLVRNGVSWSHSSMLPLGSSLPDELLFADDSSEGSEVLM

[2] = system: BaF3; experiment: Ratio of IC50 for Mer in mouse BaF3 cells to IC50 for Axl in mouse BaF3 cells; type: cell-based
[3] = Solubility in PBS; type: physicochemical
Summary of the method: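 Solubility measured in Dulbecco's phosphate-buffered saline.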

[4] = Permeability of compound by PAMPA assay; type: ADME; conditions: read-out: permeability
[5] = Metabolic stability in mouse liver microsomes assessed as residual ratio at 0.1 uM for 30 mins; type: ADME, Microsome; conditions: read-out: Stabilty
Summary of the method: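 Compound incubated at 0.1 µM for 30 min with human or mouse liver microsomes. Residual ratio of parent determined afterwards.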

[6] = molecular target: T2, CYP1A2 (Homo sapiens, UniProt P05177); experiment: Time dependent inhibition of CYP1A2 in human liver microsomes assessed as enzyme remaining activity using cocktail of probe CYP as substrate at 50 uM; type: ADME; conditions: probe cocktail of CYP probe substrates, read-out: Activity
T2 sequence (P05177 whole entry): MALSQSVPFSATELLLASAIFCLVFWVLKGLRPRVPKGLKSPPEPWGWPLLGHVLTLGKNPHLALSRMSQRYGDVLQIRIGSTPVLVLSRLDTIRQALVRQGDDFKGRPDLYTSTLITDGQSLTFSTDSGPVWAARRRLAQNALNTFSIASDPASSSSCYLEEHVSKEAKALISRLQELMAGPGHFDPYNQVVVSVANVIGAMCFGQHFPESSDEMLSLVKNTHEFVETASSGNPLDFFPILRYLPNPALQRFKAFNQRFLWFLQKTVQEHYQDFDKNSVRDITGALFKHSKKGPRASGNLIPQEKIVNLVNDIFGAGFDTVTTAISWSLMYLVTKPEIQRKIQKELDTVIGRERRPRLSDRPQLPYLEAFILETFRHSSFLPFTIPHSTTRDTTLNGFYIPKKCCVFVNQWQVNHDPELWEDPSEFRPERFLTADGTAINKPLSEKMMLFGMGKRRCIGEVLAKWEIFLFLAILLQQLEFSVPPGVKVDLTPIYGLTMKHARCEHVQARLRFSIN
Summary of the method: (§1)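 Time-dependent CYP inhibition in human liver microsomes, with test compound at 50 µM and a cocktail of probe CYP substrates.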

[7] = molecular target: T3, CYP2C8 (Homo sapiens, UniProt P10632); experiment: Time dependent inhibition of CYP2C8 in human liver microsomes assessed as enzyme remaining activity using cocktail of probe CYP as substrate at 50 uM; type: ADME; conditions: probe cocktail of CYP probe substrates, read-out: Activity; summary of the method: as §1
T3 sequence (P10632 whole entry): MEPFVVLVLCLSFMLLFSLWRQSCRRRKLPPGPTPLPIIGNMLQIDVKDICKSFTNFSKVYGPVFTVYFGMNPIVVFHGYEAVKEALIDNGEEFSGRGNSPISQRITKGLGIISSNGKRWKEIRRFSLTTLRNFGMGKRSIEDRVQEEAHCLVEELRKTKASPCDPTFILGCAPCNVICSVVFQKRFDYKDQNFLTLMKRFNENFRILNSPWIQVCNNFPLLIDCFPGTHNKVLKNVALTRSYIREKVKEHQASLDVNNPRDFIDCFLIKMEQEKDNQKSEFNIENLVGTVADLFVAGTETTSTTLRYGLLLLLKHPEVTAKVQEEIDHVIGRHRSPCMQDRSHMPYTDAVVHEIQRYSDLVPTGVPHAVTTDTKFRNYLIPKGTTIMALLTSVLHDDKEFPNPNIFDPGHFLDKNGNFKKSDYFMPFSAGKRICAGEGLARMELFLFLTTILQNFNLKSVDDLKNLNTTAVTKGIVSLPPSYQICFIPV

[8] = system: CYP3A; experiment: Time dependent inhibition of CYP3A in human liver microsomes assessed as enzyme remaining activity using cocktail of probe CYP as substrate at 50 uM; type: ADME; conditions: probe cocktail of CYP probe substrates, read-out: Activity; summary of the method: as §1
[9] = Cmax in CAnN.Cg-Foxnlnu/CrlCrlj mouse plasma at 25 mg/kg, po single dose measured up to 24 hrs by liquid chromatography tandem mass spectrometry; type: ADME, organism-based; set-up: route oral, dose 25 mg/kg, time <=24
[10] = Cmax in CAnN.Cg-Foxnlnu/CrlCrlj mouse plasma at 50 mg/kg, po single dose measured up to 24 hrs by liquid chromatography tandem mass spectrometry; type: ADME, organism-based; set-up: route oral, dose 50 mg/kg, time <=24
[11] = Cmax in CAnN.Cg-Foxnlnu/CrlCrlj mouse plasma at 100 mg/kg, po single dose measured up to 24 hrs by liquid chromatography tandem mass spectrometry; type: ADME, organism-based; set-up: route oral, dose 100 mg/kg, time <=24
[12] = AUC (0 to 24 hrs) in CAnN.Cg-Foxnlnu/CrlCrlj mouse plasma at 50 mg/kg, po single dose measured up to 24 hrs by liquid chromatography tandem mass spectrometry; type: ADME, organism-based; set-up: route oral, dose 50 mg/kg, time <=24
[13] = Tmax in CAnN.Cg-Foxnlnu/CrlCrlj mouse plasma at 50 mg/kg, po single dose measured up to 24 hrs by liquid chromatography tandem mass spectrometry; type: ADME, organism-based
[14] = Tmax in CAnN.Cg-Foxnlnu/CrlCrlj mouse plasma at 100 mg/kg, po single dose measured up to 24 hrs by liquid chromatography tandem mass spectrometry; type: ADME, organism-based
[15] = AUC (0 to 24 hrs) in CAnN.Cg-Foxnlnu/CrlCrlj mouse plasma at 100 mg/kg, po single dose measured up to 24 hrs by liquid chromatography tandem mass spectrometry; type: ADME, organism-based; set-up: route oral, dose 100 mg/kg, time <=24

IC50 [1]: 190 nM
solubility [3]: 83 µM (≈ 55.5 µg/mL)
Papp [4]: 0.91 ×10⁻⁶ cm/s
remaining at 0.5 h, 0.1 µM [5]: 66.3%
activity at 50 µM [6]: 82%
activity at 50 µM [7]: 84%
activity at 50 µM [8]: 51%
Cmax [9]: 2340 ng/mL
Cmax [10]: 5290 ng/mL
Cmax [11]: 10900 ng/mL
AUC(0-t) [12]: 56700 ng·h/mL
Tmax [13]: 1 h
Tmax [14]: 1 h
AUC(0-t) [15]: 110000 ng·h/mL
SMILES: Cc1ccc(-n2c(=O)c(C(=O)Nc3ccc(Oc4ncnc5c4CCN(CC4CCN(C)CC4)C5)c(F)c3)cn(C3CCCC3)c2=O)nc1
Ratio IC50 [2]: 6.4

Source: ChEMBL document CHEMBL4823291, “Discovery of 5,6,7,8-tetrahydropyrido[3,4-d]pyrimidine derivatives as novel selective Axl inhibitors” (Bioorg Med Chem Lett, 2021)
